# Assay results reported in PubChem BioAssay AID463111 (Johns Hopkins Ion Channel Center, 2010).
# Among all 310,000 compounds or so, about 2,800 (0.9%) were called active.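 Rule for the calls: active = B-score of the integrated calcium signal more than 4 SD below the library mean, with starting fluorescence not abnormally high; inactive = the rest.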 What follows is part of a selection rich in actives, with near analogues and random picks from the rest.
# Experiment: enhancers of RGS4 function in calcium signaling – cell-based, HEK293 M3R inducible RGS4, calcium flux, primary screen (AID 463111);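 for B-score: negative B-score means reduced calcium response which marks RGS4 activation or potentiation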
# Conditions: HEK293 M3R/inducible RGS4, carbachol calcium flux Fluo4, at 10 µM; active compounds read low
# Summary of the method: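 System: HEK293 FlpIn-TREx cells, stable M3R, doxycycline-inducible RGS4. Timing: overnight RGS4 induction, 30 min dye load 37 °C, 20 min compound RT. Also added: carbachol, ECmax concentration. Measured by: Fluo4 fluorescence kinetic imaging of calcium. Evaluation: integrated calcium ratio converted to B score.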
row,SMILES,B-score
1,CCOC(=O)c1csc(NC(=O)c2ccc(S(=O)(=O)N3CCCC3)cc2)n1,inactive
2,CCOC(=O)C1=C(NC(=S)NC(=O)c2ccccc2)c2ccccc2CC1(C)C,-9.14 (active)
3,Cc1ccc(C(=O)N/C(=C\c2cccs2)C(=O)NCCc2ccccn2)cc1C,inactive
4,Cc1cc(C)c(NC(=O)C[N+](C)(C)CC(O)COc2cccc3ccccc23)c(C)c1 (stereo not drawn),inactive
5,O=C(Nc1ccc([N+](=O)[O-])cc1)C1CC12CCC2 (stereo not drawn),inactive
6,Cc1c(NC(=O)Nc2cccc([N+](=O)[O-])c2)c(=O)n(-c2ccccc2)n1C,inactive
7,Cc1ccc(-c2nc(-c3cccnc3)sc2CC(=O)Nc2ccc(C)c(Cl)c2)cc1,inactive
8,COc1ccc(C(C(O)C(=O)c2c[nH]c3ccccc23)N2CCN(c3ccccc3)CC2)cc1 (stereo not drawn),inactive
9,CCOc1ccc(NC(=O)COc2ccc(S(=O)(=O)N3CCCC3)cc2)cc1,inactive
10,CCCN(CCC)c1nc2c(C)cccn2c(=O)c1/C=C1/SC(=S)N(Cc2ccco2)C1=O,inactive
11,Cc1cccc(-c2nc3ccc(C(=O)NCCN4CCN(C)CC4)cc3nc2-c2cccc(C)c2)c1,-8.03 (active)
12,Cc1cc(C)cc(NS(=O)(=O)c2ccc(F)cc2)c1,inactive
13,CCC(Oc1ccccc1C)C(=O)Nc1ccc(S(=O)(=O)Nc2cc(C)on2)cc1 (stereo not drawn),inactive
14,Cn1c2ccccc2c2c(C(=O)N3CCN(c4ccc(F)cc4)CC3)cn(C3CCCC3)c(=O)c21,-7.18 (active)
15,CCOC(=O)COc1ccc([N+](=O)[O-])cc1,inactive
16,CCOC(=O)C1C(c2ccc(Cl)cc2)NC(=S)NC1(O)C(F)(F)F (stereo not drawn),inactive
17,COc1ccc(C(=O)NC(=S)Nc2ccccc2N2CCN(S(C)(=O)=O)CC2)cc1OC,inactive
18,CNS(=O)(=O)c1cccc(C(=O)NCC2CCCCC2)c1,inactive
19,CCOc1cc(C(=S)N2CCOCC2)ccc1OS(=O)(=O)c1ccc(Br)cc1,inactive
20,CCCCOc1ccc(C(=O)NN2CCN(C)CC2)cc1,inactive
21,COc1cc(NS(=O)(=O)c2ccc(NC(=O)CN3C(=O)c4ccccc4C3=O)cc2)ncn1,inactive
22,CC(NS(=O)(=O)c1ccc(OCC(=O)N2CCCC2)cc1)c1ccccc1 (stereo not drawn),inactive
23,c1ccc2c(c1)CSc1sccc1C2=C1CCNCC1,-7.49 (active)
24,COc1cccc(C2c3[nH]c4ccccc4c3CCN2Cc2cccc(C)n2)c1 (stereo not drawn),inactive
25,OCCC1CN(Cc2ccc3nsnc3c2)CCN1C1CCCCC1 (stereo not drawn),inactive
26,CCCCCOc1ccc(CSC2=NCCN2)cc1[N+](=O)[O-],inactive

row,SMILES,B-score
1,CC1CC(C)CN(CC(=O)N2c3ccccc3CCc3ccccc32)C1 (stereo not drawn),inactive
2,Cc1ccccc1-c1nc(CS(=O)(=O)CC(=O)N2CCc3ccccc3C2)c(C)o1,inactive
3,COCCCNC(=O)CNC(=O)c1nn(-c2ccc(OC)cc2)c(=O)c2ccccc12,inactive
4,CCC1C=C(c2ccccc2)C=CN=C1N(CC)CC (stereo not drawn),-10.2 (active)
5,CCc1c(C)sc(NC(=O)c2ccc(Br)o2)c1C(=O)OC,-10.4 (active)
6,O=C(CN1CCCCCC1)Nc1ccc(S(=O)(=O)N2CCCCC2)cc1,-8.13 (active)
7,O=C(c1ccc(-n2cnnn2)cc1)N1CCN(C(c2ccccc2)c2ccccc2)CC1,-7.43 (active)
8,Cc1onc(C(=O)NN)c1C(=O)N1CCN(C(c2ccccc2)c2ccccc2)CC1,inactive
9,O=C(Nc1cc2c3c(c1)C1CCCC1CN3CC1CCCC21)c1ccc([N+](=O)[O-])cc1 (stereo not drawn),-8.07 (active)
10,Cc1ccc(CN(C)Cc2cc(=O)oc3cc(C)c(Cl)cc23)cc1,inactive
11,CC(C)(C)n1ncc2c(=O)n(Cc3ccc(Cl)cc3)cnc21,inactive
12,O=C(c1ccccc1Oc1ccccc1)N1CCN(c2ccc(F)cc2)CC1,inactive
13,CCCCn1c(N)c(N(CC(C)C)C(=O)C2CSC3(C)CCC(=O)N23)c(=O)[nH]c1=O (stereo not drawn),inactive
14,COc1ccc(C2=NN(C(=O)CSc3nc(=O)n4ccc(C)cc4n3)C(c3ccc(C)cc3)C2)cc1 (stereo not drawn),inactive
15,CCCNC(=O)CCn1nc(-c2ccccc2)c2ccccc2c1=O,inactive
16,CCC(CC)COC(=O)C1=C(C)NC(=O)NC1c1ccc([N+](=O)[O-])cc1 (stereo not drawn),inactive
17,Cc1ccc(C)c(N2CCN(C(=O)CCCCCn3c(=S)[nH]c4ccc(N5CCOCC5)cc4c3=O)CC2)c1,-10.9 (active)
18,COc1ccc(CCN(C)C(=O)C2CCCN(Cc3ccc(OC)c(OC)c3)C2)cc1OC (stereo not drawn),inactive
19,Cc1nnc(SCC(=O)NNC(=O)c2ccc(Cl)cc2)n1CC1CCCO1 (stereo not drawn),inactive
20,O=C(Cn1ncc(N2CCCC2)c(Br)c1=O)c1ccc(Cl)cc1,inactive
21,CSc1ccc(/C=C2\NC(=O)NC2=O)cc1,inactive
22,C[C@@H](C(=O)N1CCNCC1)n1cc(CCC(=O)O)nn1,inactive
23,C[N+](C)(C)CCNC(=O)c1cc[n+](Cc2ccccc2)c(/C=N/O)c1,inactive
24,CN1CCN(C(=O)N2c3ccccc3CCc3ccccc32)CC1,-9.54 (active)
25,CCCCOc1ccc(CSC(=N)N)cc1[N+](=O)[O-],-7.06 (active)
26,CC(=O)c1cccc(CN2CCC(CO)(Cc3ccccc3)CC2)c1,inactive

row,SMILES,B-score
1,CCCN(c1ccc(C)cc1)c1nc(=O)c2cccnc2s1,inactive
2,CCOc1ccc(C(CC(=O)O)NC(=O)COc2ccccc2)cc1 (stereo not drawn),-7.76 (active)
3,COc1ccc(Cl)cc1NS(=O)(=O)c1cccc(C(=O)NCC2CCCO2)c1 (stereo not drawn),inactive
4,CCOC(=O)c1csc(CCNC(=O)c2oc3c(Cl)cc(C)cc3c2C)n1,inactive
5,Cc1cnc(C(=O)N2CCCC(N3CCN(c4ccccc4F)CC3)C2)cn1 (stereo not drawn),inactive
6,Cc1cccc(NS(=O)(=O)c2ccc(C(=O)NCC(C)(C)N3CCOCC3)cc2)c1C,inactive
7,COc1cc(/C=C/C(=O)N2c3ccccc3Sc3ccc(C(F)(F)F)cc32)cc(OC)c1OC,inactive
8,Fc1ccc(Cn2nnnc2C(c2cccs2)N2CCCCCC2)cc1 (stereo not drawn),inactive
9,CN(C)CCOc1ccc(Cl)cc1C(C)(C)C,-7.65 (active)
10,O=S(=O)(c1ccc(Br)cc1)N1CCC(c2nc3ccccc3[nH]2)CC1,inactive
11,COC(=O)c1ccccc1NC(=O)CN(Cc1ccc(Cl)cc1)S(C)(=O)=O,inactive
12,COc1ccc(-c2nn(-c3ccccc3)cc2/C=C2/SC(=S)N(CCCC(=O)O)C2=O)c(C)c1,inactive
13,Cc1ccc(C)c(N2CCN(C(=O)CCCn3c(=O)c4cccn4c4cccnc43)CC2)c1,-7.65 (active)
14,O=C(CN1C(=O)COc2ccccc21)NCCN1CCc2ccccc2C1,inactive
15,COc1ccc(-c2cc(C(=O)Nc3ccccc3O)c3ccccc3n2)cc1,inactive
16,O=C(O)c1ccc(Cn2c(=S)[nH]c3cc(Cl)ccc3c2=O)cc1,inactive
17,CN(Cc1ccccc1)c1nc2c(c(=O)[nH]c(=O)n2C)n1CCSc1nc2ccccc2[nH]1,inactive
18,COC(=O)c1ccccc1Sc1c(/C=N/OCc2ccc(Cl)cc2)c(C(F)(F)F)nn1C,-7.48 (active)
19,COc1ccccc1C(=O)NC(=S)Nc1ccccc1N1CCCCC1,inactive
20,COc1cc(/C=C(\C#N)c2nc3ccccc3[nH]2)ccc1O,-8.51 (active)
21,CCOC(=O)C1C(c2ccc(OC)c(OC)c2)c2c([nH][nH]c2=O)CC1(C)O (stereo not drawn),inactive
22,COc1cnc(SCc2ccc(Cl)c(Cl)c2)nc1Cl,-7.01 (active)
23,COc1ccccc1-c1cc(C(=O)N2CCCCC2)no1,inactive
24,O=C(COC(=O)Cc1ccc(Br)cc1)Nc1c(F)c(F)c(F)c(F)c1F,inactive
25,CC(C)OC(=O)c1sc2nc3c(cc2c1N)C(=O)CCC3,inactive
26,CCOc1cc(/C=N/NC(=O)c2ccc(CSc3nncn3C)cc2)ccc1OCC(=O)N1CCOCC1,inactive

row,SMILES,B-score
1,CCOC(=O)c1c(NC(=S)NC)sc2c1CCCC2,inactive
2,CC(C)=CCN1CCN(CCCc2ccccc2)CC1CCO (stereo not drawn),inactive
3,CSCCC(NS(=O)(=O)c1ccc(C)cc1)C(=O)NCCc1c[nH]c2ccccc12 (stereo not drawn),inactive
4,N/C(Cc1ccc([N+](=O)[O-])cc1)=N\OC(=O)C1CCCCC1,inactive
5,NC1=NC(c2ccc([N+](=O)[O-])cc2)N(c2ccc(F)cc2)C(N)=N1 (stereo not drawn),inactive
6,COc1cc(/C=C2/SC(=S)N(Cc3ccccc3)C2=O)cc(OC)c1O,inactive
7,CCSc1nc(=S)n(CC)c(C)c1C(C)=O,inactive
8,Cc1cc(S(=O)(=O)Nc2ccc(C(=O)NCC(c3ccco3)N3CCCC3)cc2)ccc1F (stereo not drawn),inactive
9,COC(=O)c1ccc(C2C3=C(Nc4nnnn42)c2ccccc2OC3)cc1 (stereo not drawn),inactive
10,CC(=O)NCC(=O)N1CCC(n2nccc2NC(=O)CCCc2ccccc2)CC1,inactive
11,CCCCN1C(=O)/C(=C/C=C2/C=Cc3ccccc3N2CC)SC1=S,inactive
12,O=C(O)CSc1c2c(nc3cc(C(=O)Nc4cccc(C(F)(F)F)c4)ccc13)CCCC2,inactive
13,CC(=O)Nc1ccc(/C(C)=N/NC(=O)CN(c2ccccc2Br)S(C)(=O)=O)cc1,inactive
14,Cc1cccc(C(=O)Nc2ccc(CC(=O)O)cc2)c1,inactive
15,CN1C(=O)c2cccc3c(N)ccc(c23)C1=O,inactive
16,COc1cccc(OC)c1C(=O)OCC(=O)/C(C#N)=C(\C)N,inactive
17,CSc1nnnn1-c1c(C)cc(C)cc1C,inactive
18,Nc1nc(SCc2cccc(Br)c2)n[nH]1,inactive
19,O=C(Nc1ccccc1C(=O)N1CCOCC1)C1CCC(=O)N1C1CCCC1 (stereo not drawn),inactive
20,N/C(=N\OC(=O)Cc1ccc([N+](=O)[O-])cc1)c1ccccn1,inactive
21,OCCC1CN(Cc2ccc3nsnc3c2)CCN1C1CCCC1 (stereo not drawn),-8.81 (active)
22,Cc1cc(C(=O)OCC(=O)Nc2ccc(F)c(F)c2)c(C)o1,inactive
23,CCCc1ccc(OCc2ccc(C(=O)N/N=C/c3cccc([N+](=O)[O-])c3)o2)c(OC)c1,inactive
24,CC(C)Cn1c(CCC(=O)O)ccc1-c1cccs1,-7.21 (active)
25,CCCCCCCCCCCCN1C(=O)CSC1c1cccnc1 (stereo not drawn),-10 (active)
